Measured values as given in ChEMBL document CHEMBL1134952, “Dual NK(1) antagonists--serotonin reuptake inhibitors as potential antidepressants. Part 2: SAR and activity of benzyloxyphenethyl piperazine derivatives” (Bioorg Med Chem Lett, 2002).
pIC50: −log10 of the molar value. Calls of active or inactive are those of the source. The calls are words filed in the database; no cut-off is given here.

Columns and labels:
[1] = target: Sodium-dependent serotonin transporter (Rattus norvegicus, UniProt P31652); experiment: Binding affinity against Serotonin transporter in rat cerebral cortex using [3H]paroxetine binding assay.; assay type: tissue-based
Summary of the method: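 Rat cerebral cortex membranes, […] protein, incubated 120 min at 25 °C in 50 mM Tris–HCl pH 7.4 with 2 mM MgCl2 and 0.05 nM radioligand. Nonspecific binding taken as the residual binding with excess imipramine present.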

Substance-P receptor [2] = target: T1, Substance-P receptor (Homo sapiens, UniProt P25103); experiment: Binding affinity against human Tachykinin receptor 1 expressed in CHO cells using [3H]-substance P as the radioligand; assay type: cell-based
Substance-P receptor [3] = target: T1, Substance-P receptor; experiment: Binding affinity against human Tachykinin receptor 1 expressed in CHO cells using [3H]-substance P as the radioligand; less than 50% inhibition at 10e-5 M; assay type: cell-based
Gerbillinae = experiment: Dose required to decrease by 45% the duration of the foot-tapping, indicating efficacious central blockade of NK1 receptors; assay type: functional
Cavia porcellus [4] = experiment: Oral dose required attenuate by 50% the duration of vocalizations in the isolation-induced guinea pig pup by vocalization test; assay type: functional
Cavia porcellus [5] = experiment: Oral dose required attenuate by 99% the duration of vocalizations in the isolation-induced guinea pig pup by vocalization test; assay type: functional
Rattus norvegicus = experiment: Intraperitoneal dose required to increase extracellular 5-HT levels to 250% in the frontal cortex of freely moving rats by using intracerebral microdialysis.; assay type: functional

T1 sequence (P25103 whole entry): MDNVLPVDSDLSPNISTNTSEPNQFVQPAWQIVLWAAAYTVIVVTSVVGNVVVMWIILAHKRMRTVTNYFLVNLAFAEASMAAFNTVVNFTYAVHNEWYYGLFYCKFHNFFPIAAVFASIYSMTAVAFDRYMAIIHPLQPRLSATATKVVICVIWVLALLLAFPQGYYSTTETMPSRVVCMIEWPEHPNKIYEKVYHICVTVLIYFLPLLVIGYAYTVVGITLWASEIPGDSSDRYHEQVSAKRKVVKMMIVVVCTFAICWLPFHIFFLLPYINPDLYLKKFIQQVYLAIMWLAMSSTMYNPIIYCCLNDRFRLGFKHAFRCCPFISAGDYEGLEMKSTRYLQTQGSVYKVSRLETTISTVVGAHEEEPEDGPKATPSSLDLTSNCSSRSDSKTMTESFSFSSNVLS
Sodium-dependent serotonin transporter, sequence (P31652 whole entry): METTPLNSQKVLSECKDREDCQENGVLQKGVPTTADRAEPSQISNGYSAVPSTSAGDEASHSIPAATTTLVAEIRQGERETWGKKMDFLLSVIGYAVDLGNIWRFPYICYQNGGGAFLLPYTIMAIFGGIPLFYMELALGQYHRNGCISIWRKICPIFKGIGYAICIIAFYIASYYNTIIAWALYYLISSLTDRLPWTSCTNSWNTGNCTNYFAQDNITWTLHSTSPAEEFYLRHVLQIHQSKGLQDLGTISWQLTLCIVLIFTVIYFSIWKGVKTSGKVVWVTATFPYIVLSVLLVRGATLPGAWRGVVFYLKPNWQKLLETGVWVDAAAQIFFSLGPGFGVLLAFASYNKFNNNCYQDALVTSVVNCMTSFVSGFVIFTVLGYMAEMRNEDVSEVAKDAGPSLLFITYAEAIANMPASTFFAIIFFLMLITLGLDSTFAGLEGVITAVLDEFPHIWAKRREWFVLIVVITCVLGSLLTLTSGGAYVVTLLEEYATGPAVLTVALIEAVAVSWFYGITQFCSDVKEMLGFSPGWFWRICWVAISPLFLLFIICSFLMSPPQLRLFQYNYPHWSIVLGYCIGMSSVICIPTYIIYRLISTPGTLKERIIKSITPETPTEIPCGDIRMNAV

Row | SMILES | pIC50 [1] | pIC50 (Substance-P receptor [2]) | further results
1 | COc1cccc(C(COCc2cc(C(F)(F)F)cc(C(F)(F)F)c2)N2CCNCC2)c1 (configuration not stated) | 6.70 | 9.00 | –
2 | FC(F)(F)c1cc(COCC(c2ccccc2Cl)N2CCNCC2)cc(C(F)(F)F)c1 (configuration not stated) | 6.70 | 8.80 | –
3 | CNCCC(Oc1ccc(C(F)(F)F)cc1)c1ccccc1 (configuration not stated) | – | – | Log IC50 (Substance-P receptor [3]): inactive
4 | Fc1cc(F)cc(COCC(c2ccccc2)N2CCNCC2)c1 (configuration not stated) | 9.10 | 6.70 | –
5 | CC(C)(C)c1cc(COCC(c2ccccc2)N2CCNCC2)cc(C(C)(C)C)c1 (configuration not stated) | 6.00 | – | –
6 | COc1c(Br)cc(Br)cc1COCC(c1ccccc1)N1CCNCC1 (configuration not stated) | 8.20 | 8.10 | –
7 | FC(F)(F)c1cc(COCC(c2ccc(Cl)c(Cl)c2)N2CCNCC2)cc(C(F)(F)F)c1 (configuration not stated) | 6.70 | 8.30 | –
8 | FC(F)(F)c1cc(COCC(c2cccc(Cl)c2)N2CCNCC2)cc(C(F)(F)F)c1 (configuration not stated) | 6.60 | 8.80 | –
9 | COc1ccc(C(COCc2cc(C(F)(F)F)cc(C(F)(F)F)c2)N2CCNCC2)cc1 (configuration not stated) | 7.00 | 7.30 | –
10 | Fc1cccc(C(COCc2cc(C(F)(F)F)cc(C(F)(F)F)c2)N2CCNCC2)c1F (configuration not stated) | 6.50 | 8.50 | –
11 | Fc1ccc(C(COCc2cc(C(F)(F)F)cc(C(F)(F)F)c2)N2CCNCC2)cc1 (configuration not stated) | 6.80 | 7.00 | –
12 | Fc1cc(COCC(c2ccccc2)N2CCNCC2)cc(C(F)(F)F)c1 (configuration not stated) | 7.80 | 7.90 | –
13 | Fc1ccccc1C(COCc1cc(C(F)(F)F)cc(C(F)(F)F)c1)N1CCNCC1 (configuration not stated) | 6.70 | 8.30 | –
14 | COc1ccccc1C(COCc1cc(C(F)(F)F)cc(C(F)(F)F)c1)N1CCNCC1 (configuration not stated) | 6.60 | 8.20 | –
15 | Cc1cc(C)cc(COCC(c2ccccc2)N2CCNCC2)c1 (configuration not stated) | – | 7.60 | –
16 | Clc1cc(Cl)cc(COC[C@@H](c2ccccc2)N2CCNCC2)c1 | 7.90 | 7.60 | –
17 | Brc1cc(Br)cc(COC[C@H](c2ccccc2)N2CCNCC2)c1 | 8.00 | 8.50 | Dose (Gerbillinae): 3.2e-05 M/kg; Dose (Cavia porcellus [4]): 1e-05 M/kg; Dose (Cavia porcellus [5]): 3.5e-05 M/kg; Dose (Rattus norvegicus): 3.2e-05 M/kg
18 | Brc1cc(Br)cc(COC[C@@H](c2ccccc2)N2CCNCC2)c1 | 7.50 | 7.90 | –
19 | Clc1cccc(COCC(c2ccccc2)N2CCNCC2)c1 (configuration not stated) | 8.10 | 6.40 | –
20 | Brc1cc(I)cc(COCC(c2ccccc2)N2CCNCC2)c1 (configuration not stated) | 7.60 | 8.90 | –
21 | CC(C)c1cccc(C(COCc2cc(C(F)(F)F)cc(C(F)(F)F)c2)N2CCNCC2)c1 (configuration not stated) | 6.50 | 7.40 | –
22 | FC(F)(F)c1cc(COCC(c2ccccc2)N2CCNCC2)cc(C(F)(F)F)c1 (configuration not stated) | 6.60 | 8.30 | –
23 | Clc1cc(Cl)cc(COC[C@H](c2ccccc2)N2CCNCC2)c1 | 8.60 | 8.50 | –
